Screening data (PubChem BioAssay)
MEX-5 binding – C. elegans MEX-5 TCR-2 RNA binding activity; activity score (negative = inhibition of binding), % at 10 µM; 0.38% of 300,000 active; MEX-5/FITC-TCR2 RNA binding, fluorescence polarization; active compounds read low; Q9XUB2;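 active means inhibition past about -25% in most replicates, and total fluorescence under double the plate's negative control median, limit read from the data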;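 further: 0% = DMSO and -100% = 5 µM competing unlabeled TCR2 RNA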
CendR NRP1 mod – alters CendR peptide binding to human NRP-1 | 0.85% of 360,000 active | AID 602438 | FAM-RPARPAR peptide binding to NRP-1, fluorescence polarization | inhibition, % at 25 µM | O14786;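 active means inhibition or corrected inhibition above about 18%, plus a signal ratio from 0.5 to 1.5, limit read from the data, passing the limit was not always enough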
Target sequence (O14786 whole entry, looked up): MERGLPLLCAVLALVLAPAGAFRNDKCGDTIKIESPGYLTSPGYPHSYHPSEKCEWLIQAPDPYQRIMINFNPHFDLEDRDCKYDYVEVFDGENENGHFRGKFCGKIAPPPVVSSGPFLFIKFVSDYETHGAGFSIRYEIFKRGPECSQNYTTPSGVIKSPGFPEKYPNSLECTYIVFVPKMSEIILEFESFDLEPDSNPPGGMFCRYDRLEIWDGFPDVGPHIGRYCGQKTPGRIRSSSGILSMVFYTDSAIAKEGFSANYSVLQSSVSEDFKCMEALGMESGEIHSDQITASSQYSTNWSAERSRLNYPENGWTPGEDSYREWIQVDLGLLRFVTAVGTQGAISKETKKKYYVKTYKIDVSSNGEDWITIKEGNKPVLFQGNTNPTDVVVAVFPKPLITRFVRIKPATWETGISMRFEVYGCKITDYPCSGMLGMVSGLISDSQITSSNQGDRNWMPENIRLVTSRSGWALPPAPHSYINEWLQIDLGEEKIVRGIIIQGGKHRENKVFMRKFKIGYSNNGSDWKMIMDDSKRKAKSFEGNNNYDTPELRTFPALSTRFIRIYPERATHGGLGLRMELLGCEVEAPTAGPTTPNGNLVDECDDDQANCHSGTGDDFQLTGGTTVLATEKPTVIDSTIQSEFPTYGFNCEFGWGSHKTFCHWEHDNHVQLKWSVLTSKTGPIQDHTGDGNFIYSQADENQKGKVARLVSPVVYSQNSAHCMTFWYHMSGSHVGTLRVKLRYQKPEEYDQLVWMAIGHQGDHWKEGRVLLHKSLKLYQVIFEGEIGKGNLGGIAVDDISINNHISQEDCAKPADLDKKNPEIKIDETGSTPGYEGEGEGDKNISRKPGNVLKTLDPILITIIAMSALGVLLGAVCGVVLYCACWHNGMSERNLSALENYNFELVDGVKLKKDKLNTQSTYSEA
FID counter – displaces DNA intercalator in HCV helicase counter-screen | DNA fluorescent intercalator displacement, fluorescence | inhibition, % at 7.9 µM | 0.17% of 290,000 active | AID 1845; in the data active means inhibition above about 37%;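 further: 0% = vehicle and 100% = reference compound; higher means more ethidium bromide displaced from hairpin DNA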
core dimer inh – blocks dimerization of HCV core protein | inhibition, % at 5 µM | AID 1899 | 0.33% of 300,000 active | TR-FRET GST/Flag-core106 dimerization, 1536-well;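 active means inhibition above the mean of all tested compounds plus 3 SD, set per screening campaign, cut at about 45% in these data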
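assay system = GST-tagged and Flag-tagged HCV core protein residues 1-106 | controls = unlabelled core106 and no-GST-core106 wells | incubation = compound-protein-antibody incubation 4 h at 22.5 °C | probe or stimulus = Eu donor and XL665 acceptor anti-tag antibodies | read-out = % inhibition based on acceptor/donor emission ratio | signal = TR-FRET 671 and 617 nm emission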
The depositor's hits bear a star; · = no result shown. Hits are enriched below; roughly 1.5% of the tested compounds scored in any of these assays.

SMILES	MEX-5 binding	CendR NRP1 mod	FID counter	core dimer inh
Cc1ccc(S(=O)(=O)NCc2ccccc2NS(=O)(=O)c2ccc(C)cc2)cc1	·	6.3	·	·
O=C(Nc1ccccc1-c1nnn(CC(=O)N2CCc3ccccc3C2)n1)C1CCC1	-1.5	27.8*	-5.8	1.1
CCCN1Cc2cccc(C(=O)Nc3ccc(C)cc3)c2C1=O	0.2	-0.5	-2.3	-4.4
Cc1cc(N2CCCC2)nc2ccc(NC(=S)NCCCN3CCC(C)CC3)cc12	-0.3	-9.5	46.8*	-6.4
C[C@@H]1O[C@H](C2CC2)Cc2[nH]c(=S)[nH]c(=O)c21	·	5.5	·	·
CCC(=O)NC(c1cc(Cl)c2cccnc2c1O)C1CC1 (stereo unspecified)	·	-0.9	·	·
Cc1ccc(S(=O)(=O)NC(CN2CCOCC2)=NCCNS(=O)(=O)c2ccccc2)cc1	0.6	35.6*	-22.8	0.0
C[C@@H]1O[C@@H](Oc2c(-c3cc(O)c(O)c(O)c3)oc3cc(O)cc(O)c3c2=O)[C@H](O)[C@H](O)[C@H]1O	-57.5*	-28.3	0.1	-32.4
O=C1CCC/C(=N/NC(=O)c2sc3ccccc3c2Cl)C1	-27.5*	129.5	-25.2	-2.0
CC(C)(C)C(=O)COC(=O)c1cc(-c2ccncc2)nc2ccccc12	1.0	27.2*	-19.9	4.3
CN(C)c1ccc(-c2csc(C(O)c3ccc(F)c(F)c3)n2)cc1 (stereo unspecified)	·	-1.7	·	·
CCC1=Nc2cc(C(=O)NCc3ccco3)ccc2Sc2ccccc21	2.5	-6.7	-27.7	33.5
COc1ncnc2c1NC1=C(S2)C(=NCCC(=O)O)CC(C)(C)C1	-51.7*	0.2	2.4	-6.7
CCc1nc2ccc(C(=O)NCc3ccccc3OC)cn2c1N(C)Cc1ccc(OC)cc1	·	-7.2	·	·
Cc1ccc(F)cc1NC(=O)COC(=O)C1CC2CCCC(C1)C2=O (stereo unspecified)	·	30.0*	·	·
CSc1nnc(N2C(=O)C(O)=C(C(=O)c3ccco3)C2c2ccccc2)s1 (stereo unspecified)	-39.8*	5.8	-27.5	-4.6
C[C@@H]1O[C@@H](Oc2c(-c3ccc(O)c(O)c3)oc3cc(O)cc(O)c3c2=O)[C@H](O)[C@H](O)[C@H]1O	·	-23.7	·	·
NCCCC[C@H]1CNC(=O)C(=O)N1CC1CCCCC1	-2.8	18.3*	·	2.4
C=CCn1c(=O)[nH]c2nc3cc(N=CN(C)C)c(C)cc3nc2c1=O	-50.5*	139.5	3.6	-2.9
CCOC(=O)c1ccc(NC(=O)C(C)N2C(=O)c3ccccc3C2=O)cc1 (stereo unspecified)	-0.8	-18.8	-7.8	7.6
CC(=O)c1ccc(OCc2nnn(CC(=O)NS(=O)(=O)c3ccc(C)cc3)c2-c2ccccc2)cc1	·	-18.1	·	·
COCCN1C[C@@H](CO)O[C@@H](n2cnc3c(N(C)C(C)C)ncnc32)C1	·	23.9*	·	·
COc1cc(OC)c(C(=O)OCC(=O)Nc2cc(C)on2)cc1OC	0.3	35.9*	-7.3	-0.2
CCN(CC)C(=O)c1cccc(-c2csc(C(NC(C)=O)c3ccc(F)c(F)c3)n2)c1 (stereo unspecified)	·	6.1	·	·
Cc1ccc(NC(=O)C(C)N2C(=O)c3ccccc3C2=O)cc1 (stereo unspecified)	1.9	26.9*	-1.4	-1.5
SMILES	MEX-5 binding	CendR NRP1 mod	FID counter	core dimer inh
N#CCCN1CCNCC1	-1.0	34.2*	3.1	-0.7
COc1ccc(CCNC(=O)c2ccc3nc(-c4ccco4)c(-c4ccco4)nc3c2)cc1OC	·	-24.0	-21.4	57.4*
CCOC(=O)Nc1ccc2nc(-c3cscn3)[nH]c2c1	·	4.0	·	·
c1ccc(N2CCN(c3nc(NCc4ccco4)c4ccccc4n3)CC2)cc1	-2.7	-14.0	40.2*	0.2
O=C(NCc1ccccc1)C1c2ccccc2OCC(=O)N1CCc1c[nH]c2ccccc12 (stereo unspecified)	·	-4.4	·	·
CC(C)(C)NC(=O)C1C(c2ccc(C(F)(F)F)cc2)=Nc2ccccc2N1C(=O)c1cccc(C(F)(F)F)c1 (stereo unspecified)	·	-10.3	·	·
Cc1cc(C)cc(CC(=O)N2CCC2(C)C(=O)NS(=O)(=O)c2cc(C)ccc2F)c1 (stereo unspecified)	·	6.3	·	·
Cc1cc(C(=O)COC(=O)c2ccc3c(c2)NC(=O)CS3)c(C)n1CCc1ccc(Cl)cc1	-2.9	-1.7	-5.3	48.4*
Cc1csc(NC(=O)Nc2ccc(Cl)cc2)n1	-1.4	26.3*	-1.3	2.0
CN(C)CCCN(Cc1cc2cc3c(cc2[nH]c1=O)OCO3)C(=S)Nc1cccc(Cl)c1	0.9	14.7	32.4	-5.5
Cc1ccc2oc(=O)c(/C=C(\O)c3cccs3)nc2c1	-44.8*	130.1	-2.5	-4.7
O=C1C2=C(SCCS2)C(=O)N1c1ccccc1	-45.4*	2.7	4.6	-0.4
COc1ccc(NC(=O)c2cc(C)nc3ccccc23)cc1S(=O)(=O)N1CCOCC1	·	-11.2	·	·
CCOC(=O)Cc1csc(NC(=O)Nc2cccc(Cl)c2)n1	-0.5	5.9	-3.4	-6.7
CCc1cccc(NC(=O)COC(=O)c2c(C)nn(-c3ccccc3)c2C)c1	·	1.5	·	·
Nc1c(C(=O)Nc2ccc(S(=O)(=O)N3CCCC3)cc2)sc2nc3ccc(OC(F)(F)F)cc3cc12	-12.6	-108.7	-6.6	63.0*
CCOC(=O)Nc1nnc(-c2cccc(OC)c2)s1	1.6	25.8*	-10.6	5.4
CCCCCC(C)NC(=S)NC(=O)c1cc(S(=O)(=O)N2CCOCC2)ccc1C (stereo unspecified)	0.0	26.1*	-33.8	13.1
COc1cc(OC)nc(Nc2nc(C(N)Cc3ccc(C(F)(F)F)cc3)cs2)n1 (stereo unspecified)	·	-8.7	·	·
COC(C[C@@H]1O[C@H]1C(=O)COCc1ccccc1)OC	0.3	28.2*	·	-8.7
COC(=O)C(NC(=O)CCC(=O)NC(C(=O)OC)c1ccccc1)c1ccccc1 (stereo unspecified)	0.2	-0.6	-18.8	-15.3
CCOc1cccc(C2C(C(=O)c3ccc(C)o3)=C(O)C(=O)N2c2nccs2)c1 (stereo unspecified)	-71.1*	123.8	-16.8	23.6
CCN(CC)CC(=O)Nc1cc(N(C)C)nc2ccccc12	-3.5	-6.1	49.4*	-4.4
C[C@@H]1CCCCO[C@@H](CN(C)C(=O)C2CCCCC2)[C@@H](C)CN([C@H](C)CO)C(=O)c2cc(NC(=O)NC3CCCCC3)ccc2O1	·	0.8	·	·
O=C(CN1C(=O)S/C(=C\c2ccccc2)C1=O)Nc1cc([N+](=O)[O-])ccc1O	-5.4	0.0	43.3*	14.6
NC(=O)C1CCN(c2nc(-c3ccccc3C(F)(F)F)cs2)CC1	·	30.5*	·	·
OC(c1cccc(Cl)c1)c1ncc(-c2cccc3ccccc23)[nH]1 (stereo unspecified)	·	4.5	·	·
CC1CCN(C(=O)c2[nH]cnc2C(=O)NC2CCN(C(=O)OC(C)(C)C)CC2)CC1	·	29.2*	·	·
